Laboratory results: publication PMC4201344 (ACS Chemical Biology, 2014)
Where a chain is given by its changes, count along the chain named.

What was measured:
Type in all cases: cell-based, C. elegans
[1] = test system: GluClβ with α signal peptide, T6′S, F96TAG F3–Phe; test: two-electrode voltage clamp, Xenopus laevis oocytes, nonsense suppression; conditions: glutamate
GluClβ L9′A = GluClβ L9′A (Caenorhabditis elegans, UniProt Q17328, L286A); test: two-electrode voltage clamp, Xenopus laevis oocytes; conditions: glutamate
Chain of GluClβ L9′A (Q17328 23-434 L286A): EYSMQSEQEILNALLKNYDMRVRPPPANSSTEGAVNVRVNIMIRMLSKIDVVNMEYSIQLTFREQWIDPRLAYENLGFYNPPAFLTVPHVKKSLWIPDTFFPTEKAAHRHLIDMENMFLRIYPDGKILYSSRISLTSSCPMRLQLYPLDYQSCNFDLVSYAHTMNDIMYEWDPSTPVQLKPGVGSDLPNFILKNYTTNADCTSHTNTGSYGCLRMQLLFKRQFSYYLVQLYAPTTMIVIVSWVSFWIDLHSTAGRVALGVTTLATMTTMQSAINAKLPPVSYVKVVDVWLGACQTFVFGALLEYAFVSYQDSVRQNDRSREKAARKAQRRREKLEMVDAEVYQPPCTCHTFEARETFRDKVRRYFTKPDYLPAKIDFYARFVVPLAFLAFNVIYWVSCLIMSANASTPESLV
In short: (§1)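 C. elegans GluClβ (mammalian codon-optimised) in pGEMhe, mutated by QuikChange; T7 mRNA. […] Voltage clamp at −60 mV in Ca-free ND96, pH 7.5. […] Peak currents taken from baseline, normalised, averaged per concentration, and fit to Hill equation (EC50, nH).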

GluClβ T10′A = biological target: T1, GluClβ T10′A (Caenorhabditis elegans, UniProt Q17328, T287A); test: two-electrode voltage clamp, Xenopus laevis oocytes
T1 sequence (Q17328 23-434 T287A): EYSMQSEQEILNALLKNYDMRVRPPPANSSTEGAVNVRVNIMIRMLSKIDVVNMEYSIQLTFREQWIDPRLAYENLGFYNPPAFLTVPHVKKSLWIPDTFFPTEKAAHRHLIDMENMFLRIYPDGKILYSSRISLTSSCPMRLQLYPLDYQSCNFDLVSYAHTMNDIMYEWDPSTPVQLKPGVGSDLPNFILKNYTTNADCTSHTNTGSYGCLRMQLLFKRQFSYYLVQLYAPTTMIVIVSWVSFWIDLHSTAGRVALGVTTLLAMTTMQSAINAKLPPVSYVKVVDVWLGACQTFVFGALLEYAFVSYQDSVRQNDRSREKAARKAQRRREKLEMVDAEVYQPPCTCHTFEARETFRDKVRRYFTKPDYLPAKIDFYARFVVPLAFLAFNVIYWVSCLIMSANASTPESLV

[2] = test system: GluClβ with α signal peptide, T6′S, Y156TAG F2–Phe; test: two-electrode voltage clamp, Xenopus laevis oocytes, nonsense suppression; conditions: glutamate
[3] = biological target: GluClβ with α signal peptide (no T6′S) (Caenorhabditis elegans, UniProt Q17328); test: two-electrode voltage clamp, Xenopus laevis oocytes; conditions: α signal peptide chimera vs wild type
Chain of GluClβ with α signal peptide (no T6′S) (Q17328 23-434): as the sequence (Q17328 23-434 L286A) above, with A264L counted along it

[4] = test system: GluClβ with α signal sequence, T6’S, Y206 F2-Phe (3,5-F2–Phe); test: two-electrode voltage clamp, Xenopus laevis oocytes, nonsense suppression; conditions: glutamate; no plateau at 100 mM
In short: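 Site-specific TAG codon, read by 74mer THG73 tRNA ligated to dCA-acylated amino acid; NVOC removed by 5 min xenon-lamp irradiation just before injection. Oocytes coinjected with 37.5 ng mRNA plus ~1 μg/μL tRNA at 48 and 24 h pre-recording; unacylated 76mer tRNA served as read-through control.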

GluClβ T6′S, R40A = GluClβ T6′S, R40A (Caenorhabditis elegans, UniProt Q17328, R66A/T283S); test: two-electrode voltage clamp, Xenopus laevis oocytes; conditions: glutamate
Chain of GluClβ T6′S, R40A (Q17328 23-434 R66A/T283S): as the sequence (Q17328 23-434 L286A) above, with R44A, T261S, A264L counted along it

[5] = test system: GluClβ with α signal peptide, T6′S, Y156TAG F3–Phe; test: two-electrode voltage clamp, Xenopus laevis oocytes, nonsense suppression; conditions: glutamate
GluClβ A17′T = biological target: T2, GluClβ A17′T (Caenorhabditis elegans, UniProt Q17328, A294T); test: two-electrode voltage clamp, Xenopus laevis oocytes; conditions: glutamate
T2 sequence (Q17328 23-434 A294T): T1 sequence (Q17328 23-434 T287A) with A265T, A272T

GluClβ A20′T = biological target: T3, GluClβ A20′T (Caenorhabditis elegans, UniProt Q17328, A297T); test: as above; conditions: glutamate
T3 sequence (Q17328 23-434 A297T): T1 sequence (Q17328 23-434 T287A) with A265T, A275T

GluClβ T6′S/T10′S = GluClβ T6′S/T10′S (Caenorhabditis elegans, UniProt Q17328, T283S/T287S); test: as above; conditions: glutamate
Chain of GluClβ T6′S/T10′S (Q17328 23-434 T283S/T287S): as the sequence (Q17328 23-434 L286A) above, with T261S, A264L, T265S counted along it

GluClβ T6′S, R59A = GluClβ T6′S, R59A (Caenorhabditis elegans, UniProt Q17328, R85A/T283S); test: two-electrode voltage clamp, Xenopus laevis oocytes; conditions: glutamate
Chain of GluClβ T6′S, R59A (Q17328 23-434 R85A/T283S): as the sequence (Q17328 23-434 L286A) above, with R63A, T261S, A264L counted along it
In short: as §1

[6] = test system: GluClβ with α signal peptide, T6′S, F96TAG F1–Phe; test: two-electrode voltage clamp, Xenopus laevis oocytes, nonsense suppression; conditions: glutamate
GluClβ T6′S, Q174A = GluClβ T6′S, Q174A (Caenorhabditis elegans, UniProt Q17328, Q200A/T283S); test: two-electrode voltage clamp, Xenopus laevis oocytes; conditions: glutamate
Chain of GluClβ T6′S, Q174A (Q17328 23-434 Q200A/T283S): as the sequence (Q17328 23-434 L286A) above, with Q178A, T261S, A264L counted along it

GluClβ L9′V = GluClβ L9′V (Caenorhabditis elegans, UniProt Q17328, L286V); test: two-electrode voltage clamp, Xenopus laevis oocytes; conditions: glutamate
Chain of GluClβ L9′V (Q17328 23-434 L286V): as the sequence (Q17328 23-434 L286A) above, with A264V counted along it
In short: as §1

N[C@@H](CCC(=O)O)C(=O)O [glutamate]
EC50 [1]: 39 ± 1 µM | Hill [1]: 2.4 ± 0.2 | Imax [1]: 0.06–0.6 μA | EC50 (GluClβ L9′A): constitutively active | EC50 (GluClβ T10′A; glutamate): 13 ± 1 µM | Hill (GluClβ T10′A; glutamate): 2.8 ± 0.1 | Imax (GluClβ T10′A; glutamate): 2–28 μA | increase in receptor sensitivity (GluClβ T10′A; vs WT): 27 fold | EC50 [2]: 49 ± 3 mM | Hill [2]: 1.8 ± 0.1 | Imax [2]: 0.2–4 μA | increase in EC50 [3]: < 3 fold | EC50 [4]: > 100 mM | EC50 (GluClβ T6′S, R40A): 1.1 ± 0.1 mM | Hill (GluClβ T6′S, R40A): 2.1 ± 0.1 | EC50 [5]: 65 ± 5 mM | Hill [5]: 1.7 ± 0.1 | Imax [5]: 0.3–2 μA | EC50 (GluClβ A17′T): 58 ± 1 µM | Hill (GluClβ A17′T): 2.8 ± 0.1 | Imax (GluClβ A17′T): 0.3–13 μA | EC50 (GluClβ A20′T): 110 ± 20 µM | Hill (GluClβ A20′T): 1.7 ± 0.1 | Imax (GluClβ A20′T): 0.5–48 μA | EC50 (GluClβ T6′S/T10′S): constitutive activity, some glutamate response | EC50 (GluClβ T6′S, R59A): no response | EC50 [6]: 80 ± 2 µM | Hill [6]: 2.8 ± 0.2 | Imax [6]: 0.1–0.5 μA | EC50 (GluClβ T6′S, Q174A): 110 ± 10 µM | Hill (GluClβ T6′S, Q174A): 2.4 ± 0.2 | EC50 (GluClβ L9′V): no response
